Measured values of several laboratories.
ABL1 Y253F: Tyrosine-protein kinase ABL1 (ABL1, Homo sapiens, UniProt P00519, Y253F)
ABL1 phosphorylated: Tyrosine-protein kinase ABL1, phosphorylated (ABL1, Homo sapiens, UniProt P00519)
ABL1: Tyrosine-protein kinase ABL1 (ABL1, Homo sapiens, UniProt P00519)

| Structure (SMILES) | target | observed | action | method | concentration | endpoint | result |
| --- | --- | --- | --- | --- | --- | --- | --- |
| Cc1ccc(NC(=O)c2ccnc(C(F)(F)F)c2)cc1-c1cc(OCCO)nc(N2CCOCC2)c1 | Tyrosine-protein kinase ABL1 (ABL1, Homo sapiens, UniProt P00519, F317I) | binding |  |  | 1 µM | remaining binding | 85% |
| C1=C/COCc2cc(ccc2OCCN2CCCC2)Nc2nccc(n2)-c2cccc(c2)COC/1 | Tyrosine-protein kinase ABL1 (ABL1, Homo sapiens, UniProt P00519, E255K) | binding |  |  | 0.1 µM | remaining binding | 23% |
| COc1ccc2[nH]c3c4[nH]c5ccc(OC)cc5c4c4c(c3c2c1)C(=O)NC4=O | Tyrosine-protein kinase ABL1 (ABL1, Homo sapiens, UniProt P00519, M351T) | binding |  |  | 1 µM | remaining binding | 68% |
| C#Cc1cc(-c2cc(Nc3nc(N[C@@H](C)c4ccc(F)cn4)ncc3Cl)n[nH]2)ccc1C=O | Tyrosine-protein kinase ABL1 (ABL1, Homo sapiens, UniProt P00519, H396P) | enzyme activity | inhibitor |  | 0.2 µM | inhibition | 16.6% |
| C[C@H]1CC[C@H](n2c3cnccc3c3cnc(Nc4ccc5c(n4)CCN(C(=O)CO)C5)nc32)CC1 | ABL1 Y253F | cell-free assay |  |  | 1 µM | remaining signal | 100% |
| N#Cc1ccc(NC(=O)Nc2ccccc2)cc1 | ABL1 phosphorylated | cell-free assay |  | competition with immobilised ligand | 25 µM | remaining binding | 96% |
| Cc1nc(Nc2ncc(C(=O)Nc3c(C)cccc3Cl)s2)cc(N2CCC(O)CC2)n1 | ABL1 | enzyme activity | inhibitor |  | 1 nM | inhibition | 83% |
| C=CC(=O)N1CCC([C@@H]2CCNc3c(C(N)=O)c(-c4ccc(Oc5ccccc5)cc4)nn32)CC1 | Tyrosine-protein kinase ABL1, phosphorylated (ABL1, Homo sapiens, UniProt P00519, Q252H) | enzyme activity | inhibitor |  | 1 µM | inhibition | 32% |
| CCCCC(=O)Nc1ccc(-c2ccc3ncn(CCC)c(=O)c3c2)cn1 | ABL1 phosphorylated | binding |  | competition with immobilised ligand | 0.5 µM | remaining binding | 93% |
| Cc1nc(Nc2ncc(C(=O)Nc3c(C)cccc3Cl)s2)cc(N2CC[C@H](N)C2)n1 | ABL1 | enzyme activity | inhibitor |  | 1 nM | inhibition | 92% |
| CC#CC(=O)N1CCC[C@H]1c1nc(-c2ccc(C(=O)Nc3ccccn3)cc2)c2c(N)nccn12 | Tyrosine-protein kinase ABL1, non-phosphorylated (ABL1, Homo sapiens, UniProt P00519, T315I) | enzyme activity | inhibitor |  | 1 µM | inhibition | 19% |
| Cc1nc(Nc2ncc(C(=O)Nc3c(C)cccc3Cl)s2)cc(N2CCCCC2)n1 | ABL1 | enzyme activity | inhibitor |  | 1 nM | inhibition | 65% |
| COc1ccc2oc(-c3ccc4nc(N)oc4c3)c/c(=N\c3ccccc3NC(=O)CCN)c2c1 | ABL1 Y253F | cell-free assay |  |  | 1 µM | remaining signal | 95% |
| [2H]c1cc(C)c(NC(=O)c2cnc(Nc3cc(N4CC[C@H](O)C4)nc(C)n3)s2)c(Cl)c1 | ABL1 | enzyme activity | inhibitor |  | 1 nM | inhibition | 86% |
| CO[C@@H]1[C@H](N(C)C(=O)c2ccccc2)C[C@H]2O[C@]1(C)n1c3ccccc3c3c4c(c5c6ccccc6n2c5c31)C(=O)NC4 | Tyrosine-protein kinase ABL1, phosphorylated (ABL1, Homo sapiens, UniProt P00519, M351T) | enzyme activity | inhibitor |  | 1 µM | inhibition | 13% |
| CN1CCN(C(=O)c2ccc(NC(=O)Nc3ccc(N(C)c4ccnc(Nc5ccc(CS(C)(=O)=O)cc5)n4)cc3)cc2)CC1 | ABL1 Y253F | binding |  |  | 1 µM | remaining binding | 20% |
| [2H]c1cc(C)c(NC(=O)c2cnc(Nc3cc(N4CCCCC4)nc(C)n3)s2)c(Cl)c1 | ABL1 | enzyme activity | inhibitor |  | 1 nM | inhibition | 96% |
